Reference: ChEMBL document CHEMBL3124924, “Bifunctional ethyl 2-amino-4-methylthiazole-5-carboxylate derivatives: synthesis and in vitro biological evaluation as antimicrobial and anticancer agents” (2014)
Values after ≈ are worked out from the molar mass of the structure shown. Active and inactive are the calls of the source. No cut-off for these calls is given here.

Test system: U-251
Assay: Cytotoxicity against human U251 cells assessed as growth inhibition at 10 uM after 48 hrs by SRB assay
Assay type: functional
Details: U-251, 48 h, read-out: GI
Summary of the method: (§1)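 NCI-60 one-dose primary screen run by the NCI Drug Evaluation Branch across the full 60-line panel. Single high-dose treatment with 48 h continuous drug exposure. Cell growth estimated by sulforhodamine B protein staining. Results given as percent growth of treated cells and expressed as percentage growth inhibition.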

SMILES	inhibition of growth at 10 µM [%]
CCOC(=O)c1sc(NC(=O)NC2CCCCC2)nc1C	< 10

Test system: CCRF-CEM
Assay: Cytotoxicity against human CCRF-CEM cells assessed as growth inhibition at 10 uM after 48 hrs by SRB assay
Assay type: functional
Details: read-out: GI
Summary of the method: as §1

SMILES	inhibition of growth at 10 µM [%]
CCOC(=O)c1sc(NC(=O)NC2CCCCC2)nc1C	6.76

Test system: HT-29
Assay: Cytotoxicity against human HT-29 cells assessed as growth inhibition at 10 uM after 48 hrs by SRB assay
Assay type: functional
Details: HT-29, 48 h, read-out: GI
Summary of the method: as §1

SMILES	inhibition of growth at 10 µM [%]
CCOC(=O)c1sc(NC(=O)NC2CCCCC2)nc1C	15.5

Test system: K562
Assay: Cytotoxicity against human K562 cells assessed as growth inhibition at 10 uM after 48 hrs by SRB assay
Assay type: functional
Details: K562, 48 h, read-out: GI
Summary of the method: as §1

SMILES	inhibition of growth at 10 µM [%]
CCOC(=O)c1sc(NC(=O)NC2CCCCC2)nc1C	9.69

Test system: HCT-15
Assay: Cytotoxicity against human HCT15 cells assessed as growth inhibition at 10 uM after 48 hrs by SRB assay
Assay type: functional
Details: HCT-15, 48 h, read-out: GI
Summary of the method: as §1

SMILES	inhibition of growth at 10 µM [%]
CCOC(=O)c1sc(NC(=O)NC2CCCCC2)nc1C	14.3

Test system: SW-620
Assay: Cytotoxicity against human SW620 cells assessed as growth inhibition at 10 uM after 48 hrs by SRB assay
Assay type: functional
Details: SW-620, 48 h, read-out: GI
Summary of the method: as §1

SMILES	inhibition of growth at 10 µM [%]
CCOC(=O)c1sc(NC(=O)NC2CCCCC2)nc1C	7.5

Test system: Staphylococcus aureus
Assay: Antibacterial activity against Staphylococcus aureus ATCC 6538 assessed as growth inhibition after 48 hrs by two-fold serial dilution assay
Assay type: functional
Details: ATCC 6538, 48 h
Summary of the method: (§2)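 Twofold serial broth dilution run on compounds giving inhibition zones of 13 mm or more. Organisms pre-grown in suitable broth at 37 °C, 24 h for bacteria and 48 h for fungi. Dilution series 200, 100, 50, 25, 12.5, 6.25. Each 5 mL tube inoculated with 0.1 mL and incubated 37 °C for 48 h. Tubes scored for presence or absence of growth.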

SMILES	MIC [µg/mL]
CCOC(=O)c1sc(NC(=O)NC2CCCCC2)nc1C	50 (≈ 161 µM)

Test system: HCT-116
Assay: Cytotoxicity against human HCT116 cells assessed as growth inhibition at 10 uM after 48 hrs by SRB assay
Assay type: functional
Details: HCT-116, 48 h, read-out: GI
Summary of the method: as §1

SMILES	inhibition of growth at 10 µM [%]
CCOC(=O)c1sc(NC(=O)NC2CCCCC2)nc1C	14.2

Test system: Bacillus spizizenii
Assay: Antibacterial activity against Bacillus subtilis ATCC 6633 assessed as growth inhibition after 48 hrs by two-fold serial dilution assay
Assay type: functional
Details: ATCC 6633, 48 h
Summary of the method: as §2

SMILES	MIC [µg/mL]
CCOC(=O)c1sc(NC(=O)NC2CCCCC2)nc1C	100 (≈ 321 µM)

Test system: Candida albicans
Assay: Antifungal activity against Candida albicans ATCC 10231 assessed as growth inhibition at 1 mg/mL after 48 hrs by agar-cup diffusion method
Assay type: functional
Details: ATCC 10231, 48 h, read-out: DIZ
Summary of the method: (§3)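 Agar-cup diffusion: 1 mL of 6 h broth culture seeded per 100 mL molten sterile agar at 45 °C and poured into plates. 8 mm cups cut, each filled with 0.1 mL of 1 mg/mL test solution. Incubated 37 °C for 24 h, 48 h for C. albicans. DMSO control per organism. Inhibition zone diameter in mm, mean of three measurements.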

SMILES	zone of inhibition at 1000 µg/mL [mm]
CCOC(=O)c1sc(NC(=O)NC2CCCCC2)nc1C	> 13

Test system: NCI-H226
Assay: Cytotoxicity against human NCI-H226 cells assessed as growth inhibition at 10 uM after 48 hrs by SRB assay
Assay type: functional
Details: NCI-H226, 48 h, read-out: GI
Summary of the method: as §1

SMILES	inhibition of growth at 10 µM [%]
CCOC(=O)c1sc(NC(=O)NC2CCCCC2)nc1C	9.89

Test system: Escherichia coli
Assay: Antibacterial activity against Escherichia coli ATCC 25922 assessed as growth inhibition at 1 mg/mL after 24 hrs by agar-cup diffusion method
Assay type: functional
Details: ATCC 25922, 24 h, read-out: DIZ
Summary of the method: as §3

SMILES	zone of inhibition at 1000 µg/mL [mm]
CCOC(=O)c1sc(NC(=O)NC2CCCCC2)nc1C	> 13

Test system: SK-MEL-2
Assay: Cytotoxicity against human SK-MEL-2 cells assessed as growth inhibition at 10 uM after 48 hrs by SRB assay
Assay type: functional
Details: SK-MEL-2, 48 h, read-out: GI
Summary of the method: as §1

SMILES	inhibition of growth at 10 µM [%]
CCOC(=O)c1sc(NC(=O)NC2CCCCC2)nc1C	64.1

Test system: MDA-MB-468
Assay: Cytotoxicity against human MDA-MB-468 cells assessed as growth inhibition at 10 uM after 48 hrs by SRB assay
Assay type: functional
Details: MDA-MB-468, 48 h, read-out: GI
Summary of the method: as §1

SMILES	inhibition of growth at 10 µM [%]
CCOC(=O)c1sc(NC(=O)NC2CCCCC2)nc1C	< 10

Test system: Escherichia coli
Assay: Bactericidal activity against Escherichia coli ATCC 25922 after 18 hrs
Assay type: functional
Details: ATCC 25922, 18 h
Summary of the method: (§4)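 Continuation of the broth-dilution MIC test. A loopful from each tube without visible growth spread on a quarter of a Mueller-Hinton agar plate and incubated 18 h. Lowest concentration giving no growth on subculture taken as the MBC.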

SMILES	MBC [µg/mL]
CCOC(=O)c1sc(NC(=O)NC2CCCCC2)nc1C	100 (≈ 321 µM)

Test system: Bacillus spizizenii
Assay: Bactericidal activity against Bacillus subtilis ATCC 6633 after 18 hrs
Assay type: functional
Details: ATCC 6633, 18 h
Summary of the method: as §4

SMILES	MBC [µg/mL]
CCOC(=O)c1sc(NC(=O)NC2CCCCC2)nc1C	100 (≈ 321 µM)

Test system: UACC-62
Assay: Cytotoxicity against human UACC62 cells assessed as growth inhibition at 10 uM after 48 hrs by SRB assay
Assay type: functional
Details: UACC-62, 48 h, read-out: GI
Summary of the method: as §1

SMILES	inhibition of growth at 10 µM [%]
CCOC(=O)c1sc(NC(=O)NC2CCCCC2)nc1C	26

Test system: LOX IMVI
Assay: Cytotoxicity against human LOXIMVI cells assessed as growth inhibition at 10 uM after 48 hrs by SRB assay
Assay type: functional
Details: read-out: GI
Summary of the method: as §1

SMILES	inhibition of growth at 10 µM [%]
CCOC(=O)c1sc(NC(=O)NC2CCCCC2)nc1C	13

Test system: PC-3
Assay: Cytotoxicity against human PC3 cells assessed as growth inhibition at 10 uM after 48 hrs by SRB assay
Assay type: functional
Details: PC-3, 48 h, read-out: GI
Summary of the method: as §1

SMILES	inhibition of growth at 10 µM [%]
CCOC(=O)c1sc(NC(=O)NC2CCCCC2)nc1C	< 10

Test system: HCC 2998
Assay: Cytotoxicity against human HCC2998 cells assessed as growth inhibition at 10 uM after 48 hrs by SRB assay
Assay type: functional
Details: HCC 2998, 48 h, read-out: GI
Summary of the method: as §1

SMILES	inhibition of growth at 10 µM [%]
CCOC(=O)c1sc(NC(=O)NC2CCCCC2)nc1C	< 10

Test system: NCI-H522
Assay: Cytotoxicity against human NCI-H522 cells assessed as growth inhibition at 10 uM after 48 hrs by SRB assay
Assay type: functional
Details: NCI-H522, 48 h, read-out: GI
Summary of the method: as §1

SMILES	inhibition of growth at 10 µM [%]
CCOC(=O)c1sc(NC(=O)NC2CCCCC2)nc1C	< 10

Test system: SR
Assay: Cytotoxicity against human SR cells assessed as growth inhibition at 10 uM after 48 hrs by SRB assay
Assay type: functional
Details: read-out: GI
Summary of the method: as §1

SMILES	inhibition of growth at 10 µM [%]
CCOC(=O)c1sc(NC(=O)NC2CCCCC2)nc1C	35.3

Test system: RPMI-8226
Assay: Cytotoxicity against human RPMI8226 cells assessed as growth inhibition at 10 uM after 48 hrs by SRB assay
Assay type: functional
Details: RPMI-8226, 48 h, read-out: GI
Summary of the method: as §1

SMILES	inhibition of growth at 10 µM [%]
CCOC(=O)c1sc(NC(=O)NC2CCCCC2)nc1C	4.13

Test system: Pseudomonas aeruginosa
Assay: Antibacterial activity against Pseudomonas aeruginosa ATCC 27853 assessed as growth inhibition at 1 mg/mL after 24 hrs by agar-cup diffusion method
Assay type: functional
Details: ATCC 27853, 24 h, read-out: DIZ
Summary of the method: as §3

SMILES	zone of inhibition at 1000 µg/mL [mm]
CCOC(=O)c1sc(NC(=O)NC2CCCCC2)nc1C	> 13

Test system: SN12C
Assay: Cytotoxicity against human SN12C cells assessed as growth inhibition at 10 uM after 48 hrs by SRB assay
Assay type: functional
Details: read-out: GI
Summary of the method: as §1

SMILES	inhibition of growth at 10 µM [%]
CCOC(=O)c1sc(NC(=O)NC2CCCCC2)nc1C	5.62

Test system: SF-268
Assay: Cytotoxicity against human SF268 cells assessed as growth inhibition at 10 uM after 48 hrs by SRB assay
Assay type: functional
Details: SF-268, 48 h, read-out: GI
Summary of the method: as §1

SMILES	inhibition of growth at 10 µM [%]
CCOC(=O)c1sc(NC(=O)NC2CCCCC2)nc1C	12.6

Test system: Staphylococcus aureus
Assay: Bactericidal activity against Staphylococcus aureus ATCC 6538 after 18 hrs
Assay type: functional
Details: ATCC 6538, 18 h
Summary of the method: as §4

SMILES	MBC [µg/mL]
CCOC(=O)c1sc(NC(=O)NC2CCCCC2)nc1C	50 (≈ 161 µM)

Test system: IGROV-1
Assay: Cytotoxicity against human IGROV1 cells assessed as growth inhibition at 10 uM after 48 hrs by SRB assay
Assay type: functional
Details: IGROV-1, 48 h, read-out: GI
Summary of the method: as §1

SMILES	inhibition of growth at 10 µM [%]
CCOC(=O)c1sc(NC(=O)NC2CCCCC2)nc1C	43.7

Test system: T47D
Assay: Cytotoxicity against human T47D cells assessed as growth inhibition at 10 uM after 48 hrs by SRB assay
Assay type: functional
Details: read-out: GI
Summary of the method: as §1

SMILES	inhibition of growth at 10 µM [%]
CCOC(=O)c1sc(NC(=O)NC2CCCCC2)nc1C	4.11

Test system: Staphylococcus aureus
Assay: Antibacterial activity against Staphylococcus aureus ATCC 6538 assessed as growth inhibition at 1 mg/mL after 24 hrs by agar-cup diffusion method
Assay type: functional
Details: ATCC 6538, 24 h, read-out: DIZ
Summary of the method: as §3

SMILES	zone of inhibition at 1000 µg/mL [mm]
CCOC(=O)c1sc(NC(=O)NC2CCCCC2)nc1C	> 13

Test system: Aspergillus niger
Assay: Antifungal activity against Aspergillus niger assessed as growth inhibition at 1 mg/mL after 24 hrs by agar-cup diffusion method
Assay type: functional, organism-based
Details: not given
Summary of the method: as §3

SMILES	growth inhibition (GI)
CCOC(=O)c1sc(NC(=O)NC2CCCCC2)nc1C	inactive
